Data reported in ChEMBL document CHEMBL4020842, “Discovery of N1-(4-((7-Cyclopentyl-6-(dimethylcarbamoyl)-7 H-pyrrolo[2,3- d]pyrimidin-2-yl)amino)phenyl)- N8-hydroxyoctanediamide as a Novel Inhibitor Targeting Cyclin-dependent Kinase 4/9 (CDK4/9) and Histone Deacetlyase1 (HDAC1) against Malignant Cancer” (J Med Chem, 2018).
Active and inactive are the calls of the source. The rule behind the calls is not given here.

Legend:
[1] = AUC (0 to infinity) in Sprague-Dawley rat at 20 mg/kg, iv administered as single dose by HPLC analysis; assay type: ADME, organism-based; set-up: dose 20 mg/kg, route intravenous, time infinity; conditions: in vivo
[2] = Cmax in Sprague-Dawley rat at 20 mg/kg, ip administered as single dose by HPLC analysis; assay type: ADME, organism-based; set-up: dose 20 mg/kg, route intraperitoneal; conditions: in vivo
Aurora kinase A = Aurora kinase A (Homo sapiens, UniProt O14965); experiment: Inhibition of recombinant human full length C-terminal 6His-tagged Aurora-A expressed in baculovirus infected sf21 cells using kemptide substrate in presence of [gamma33P]ATP after 10 mins by scintillation counting method
HepG2 [3] = experiment: Induction of apoptosis in human HepG2 cells after 48 hrs by annexin V-FITC/propidium iodide staining based flow cytometry; assay type: functional, cell-based
[4] = molecular target: High affinity nerve growth factor receptor (Homo sapiens, UniProt P04629); experiment: Inhibition of recombinant human N-terminal His6-tagged TrkA (440-end residues) expressed in baculovirus infected sf21 cells
Histone deacetylase 1 = Histone deacetylase 1 (Homo sapiens, UniProt Q13547); experiment: Inhibition of HDAC1 in human MDA-MB-231 cells assessed as increase in p53 phosphorylation at Ser15 residue at 1 to 5 uM after 48 hrs by Western blot method; assay type: cell-based
T47D [5] = experiment: Induction of apoptosis in human T47D cells assessed as late apoptotic cells at 10 uM after 48 hrs by annexin V-FITC/propidium iodide staining based flow cytometry (reference value: 6.16%); assay type: functional
T47D [6] = experiment: Induction of apoptosis in human T47D cells assessed as early apoptotic cells at 1 uM after 48 hrs by annexin V-FITC/propidium iodide staining based flow cytometry (reference value: 7.7%); assay type: functional
NCI-H460 [7] = experiment: Induction of apoptosis in human NCI-H460 cells assessed as live cells at 10 uM after 48 hrs by annexin V-FITC/propidium iodide staining based flow cytometry (reference value: 97.3%); assay type: functional
A549 [8] = experiment: Cell cycle arrest in human A549 cells assessed as decrease in S-phase at 625 nM after 24 hrs by propidium iodide staining based flow cytometry; assay type: functional
Outline: (§1)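 Cells were exposed for 24 h to a range of concentrations (625 nM, 2.5 and 10 µM), with DMSO vehicle as control. They were then stained with propidium iodide and analysed by flow cytometry to obtain the percentages of cells in G0/G1, S and G2 phases.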

A549 [9] = experiment: Induction of apoptosis in human A549 cells assessed as early apoptotic cells at 1 uM after 48 hrs by annexin V-FITC/propidium iodide staining based flow cytometry (reference value: 0.41%); assay type: functional
4T1 = experiment: Cytotoxicity against mouse 4T1 cells assessed as reduction in cell viability after 72 hrs by CCK8 assay; assay type: functional, cell-based; conditions: 4T1, 72 h
[10] = molecular target: Cyclin-dependent kinase 5/CDK5 activator 1 (Homo sapiens) (UniProt Q00535+Q15078); experiment: Inhibition of recombinant human full length N-terminal 6His-tagged CDK5/N-terminal GST-tagged p35 co-expressed in baculovirus infected sf21 cells at 1 uM using histone H1 substrate in presence of [gamma33P]ATP after 10 mins by scintillation counting method relative to control
CDK4/CDK9 (Homo sapiens) [11] = molecular target: T1, CDK4/CDK9 (Homo sapiens) (UniProt P11802+P50750); experiment: Inhibition of CDK4/CDK9 in human Hep3B cells assessed as reduction in Rb phosphorylation at Ser807/811 residues at 1 uM after 48 hrs by Western blot method; assay type: cell-based
[12] = Half life in Sprague-Dawley rat at 20 mg/kg, po administered as single dose by HPLC analysis; assay type: ADME, organism-based; conditions: in vivo
Mus musculus = experiment: Toxicity in Balb/c mouse assessed as overt signs of toxicity at 45 to 130 mg/kg, ip for 16 consecutive days; assay type: organism-based; conditions: in vivo
T47D [13] = experiment: Induction of apoptosis in human T47D cells assessed as late apoptotic cells at 1 uM after 48 hrs by annexin V-FITC/propidium iodide staining based flow cytometry (reference value: 6.16%); assay type: functional
[14] = molecular target: CDK9/cyclin T1 (Homo sapiens) (UniProt O60563+P50750); experiment: Inhibition of recombinant human full length C-terminal 6His-tagged CDK9/Cyclin-T1 co-expressed in baculovirus infected sf21 cells at 1 uM using PDKtide substrate in presence of [gamma33P]ATP after 10 mins by scintillation counting method relative to control
Hep 3B2 [15] = experiment: Induction of apoptosis in human Hep3B cells assessed as caspase-3 cleavage after 48 hrs by Western blot method; assay type: functional, cell-based
Outline: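 Cells were treated with or without compound and control for 48 h, then lysed. Bcl-2 and cleaved caspase 3 were assessed by Western blot.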

HepG2 [16] = experiment: Cytotoxicity against human HepG2 cells assessed as reduction in cell viability after 72 hrs by CCK8 assay; assay type: functional, cell-based; conditions: HepG2, 72 h
HepG2 [17] = experiment: Induction of apoptosis in human HepG2 cells assessed as necrotic cells at 10 uM after 48 hrs by annexin V-FITC/propidium iodide staining based flow cytometry (reference value: 2.32%); assay type: functional
Hep 3B2 [18] = experiment: Induction of apoptosis in human Hep3B cells assessed as necrotic cells at 5 uM after 48 hrs by annexin V-FITC/propidium iodide staining based flow cytometry (reference value: 4.97%); assay type: functional
[19] = molecular target: Calcium/calmodulin-dependent protein kinase kinase 2 (Homo sapiens, UniProt Q96RR4); experiment: Inhibition of recombinant human full length C-terminal 6His-tagged CaMKK2 expressed in baculovirus infected sf21 cells
HepG2 [20] = experiment: Downregulation of Cyclin-D1 protein expression in human HepG2 cells after 48 hrs by Western blot method; assay type: functional, cell-based
Outline: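 Treated cells were lysed and CDK4 and cyclin D1 protein levels were assessed by Western blot.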

[21] = Clearance in Sprague-Dawley rat at 20 mg/kg, ip administered as single dose by HPLC analysis; assay type: ADME, organism-based; conditions: in vivo
NCI-H460 [22] = experiment: Cell cycle arrest in human NCI-H460 cells assessed as decrease in S-phase at 625 nM after 24 hrs by propidium iodide staining based flow cytometry; assay type: functional; outline: as §1
[23] = molecular target: CDK3/Cyclin E (Homo sapiens) (UniProt P24864+Q00526); experiment: Inhibition of recombinant human full length C-terminal 6His-tagged CDK3/N-terminal GST-tagged Cyclin-E co-expressed in baculovirus infected sf21 cells at 1 uM relative to control
[24] = Clearance in Sprague-Dawley rat at 20 mg/kg, iv administered as single dose by HPLC analysis; assay type: ADME, organism-based; conditions: in vivo
[25] = molecular target: Cyclin-dependent kinase 2/cyclin E1 (Homo sapiens) (UniProt P24864+P24941); experiment: Inhibition of recombinant human full length C-terminal 6His-tagged CDK2/N-terminal GST-tagged Cyclin-E co-expressed in baculovirus infected sf21 cells at 1 uM using histone H1 substrate in presence of [gamma33P]ATP after 10 mins by scintillation counting method relative to control
CDK4/CDK9 (Homo sapiens) [26] = molecular target: T1, CDK4/CDK9 (Homo sapiens); experiment: Inhibition of CDK4/CDK9 in human HepG2 cells assessed as reduction in Rb phosphorylation at Ser807/811 residues at 1 uM after 48 hrs by Western blot method; assay type: cell-based
HepG2 [27] = experiment: Induction of apoptosis in human HepG2 cells assessed as live cells at 5 uM after 48 hrs by annexin V-FITC/propidium iodide staining based flow cytometry (reference value: 96.7%); assay type: functional
CDK4/CDK9 (Homo sapiens) [28] = molecular target: T1, CDK4/CDK9 (Homo sapiens); experiment: Inhibition of CDK4/CDK9 in human MDA-MB-231 cells assessed as reduction in Rb phosphorylation at Ser807/811 residues at 1 uM after 48 hrs by Western blot method; assay type: cell-based

T1 sequence (P11802 whole entry, looked up): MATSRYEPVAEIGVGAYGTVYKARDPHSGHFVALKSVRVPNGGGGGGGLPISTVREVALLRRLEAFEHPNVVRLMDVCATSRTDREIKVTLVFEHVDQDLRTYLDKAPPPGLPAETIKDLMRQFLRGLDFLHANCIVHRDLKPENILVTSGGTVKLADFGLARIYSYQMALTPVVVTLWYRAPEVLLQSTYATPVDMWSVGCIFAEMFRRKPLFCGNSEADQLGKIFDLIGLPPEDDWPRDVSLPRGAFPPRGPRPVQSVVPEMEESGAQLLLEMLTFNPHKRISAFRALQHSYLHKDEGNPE
T1 sequence (P50750 whole entry, looked up): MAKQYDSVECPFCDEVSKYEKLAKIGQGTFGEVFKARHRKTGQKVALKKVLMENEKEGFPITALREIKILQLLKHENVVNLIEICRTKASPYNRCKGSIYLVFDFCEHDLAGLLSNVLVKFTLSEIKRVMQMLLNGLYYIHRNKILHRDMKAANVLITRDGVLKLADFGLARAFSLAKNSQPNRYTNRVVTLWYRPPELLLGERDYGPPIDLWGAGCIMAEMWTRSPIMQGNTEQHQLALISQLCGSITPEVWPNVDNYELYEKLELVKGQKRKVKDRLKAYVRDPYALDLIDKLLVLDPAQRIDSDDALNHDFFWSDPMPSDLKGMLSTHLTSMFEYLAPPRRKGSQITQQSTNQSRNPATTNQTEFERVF
Sequence of Calcium/calmodulin-dependent protein kinase kinase 2 (Q96RR4 whole entry): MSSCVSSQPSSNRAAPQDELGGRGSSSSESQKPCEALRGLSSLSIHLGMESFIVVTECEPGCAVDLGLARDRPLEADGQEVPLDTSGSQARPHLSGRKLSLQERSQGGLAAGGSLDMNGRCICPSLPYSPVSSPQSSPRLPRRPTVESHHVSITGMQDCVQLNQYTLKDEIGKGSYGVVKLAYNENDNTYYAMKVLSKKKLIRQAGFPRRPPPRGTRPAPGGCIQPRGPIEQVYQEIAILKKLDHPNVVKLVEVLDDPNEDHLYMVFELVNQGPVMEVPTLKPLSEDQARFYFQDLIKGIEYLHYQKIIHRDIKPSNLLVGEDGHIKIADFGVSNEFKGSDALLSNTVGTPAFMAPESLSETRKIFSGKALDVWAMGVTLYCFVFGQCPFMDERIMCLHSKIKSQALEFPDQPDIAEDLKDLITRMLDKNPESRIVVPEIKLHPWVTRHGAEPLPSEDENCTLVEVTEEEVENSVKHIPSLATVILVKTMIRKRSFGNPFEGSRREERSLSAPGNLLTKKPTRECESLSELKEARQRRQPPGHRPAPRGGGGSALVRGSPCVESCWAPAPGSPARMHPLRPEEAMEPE
Sequence of Cyclin-dependent kinase 5/CDK5 activator 1 (Homo sapiens) (Q00535 whole entry): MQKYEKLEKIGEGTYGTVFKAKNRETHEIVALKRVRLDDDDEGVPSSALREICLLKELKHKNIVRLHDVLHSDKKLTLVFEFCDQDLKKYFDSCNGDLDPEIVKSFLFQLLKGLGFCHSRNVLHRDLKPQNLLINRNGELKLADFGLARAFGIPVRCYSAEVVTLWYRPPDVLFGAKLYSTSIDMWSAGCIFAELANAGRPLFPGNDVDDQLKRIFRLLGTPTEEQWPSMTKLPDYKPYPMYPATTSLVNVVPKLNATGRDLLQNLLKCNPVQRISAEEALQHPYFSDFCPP
Sequence of Cyclin-dependent kinase 5/CDK5 activator 1 (Homo sapiens) (Q15078 99-307 partner limits assumed): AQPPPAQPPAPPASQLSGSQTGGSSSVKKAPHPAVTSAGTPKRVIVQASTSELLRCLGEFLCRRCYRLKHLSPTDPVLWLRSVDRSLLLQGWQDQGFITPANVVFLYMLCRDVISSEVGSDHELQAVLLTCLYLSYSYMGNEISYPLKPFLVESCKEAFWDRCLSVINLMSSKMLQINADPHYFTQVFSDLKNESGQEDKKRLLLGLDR
Sequence of Histone deacetylase 1 (Q13547 whole entry): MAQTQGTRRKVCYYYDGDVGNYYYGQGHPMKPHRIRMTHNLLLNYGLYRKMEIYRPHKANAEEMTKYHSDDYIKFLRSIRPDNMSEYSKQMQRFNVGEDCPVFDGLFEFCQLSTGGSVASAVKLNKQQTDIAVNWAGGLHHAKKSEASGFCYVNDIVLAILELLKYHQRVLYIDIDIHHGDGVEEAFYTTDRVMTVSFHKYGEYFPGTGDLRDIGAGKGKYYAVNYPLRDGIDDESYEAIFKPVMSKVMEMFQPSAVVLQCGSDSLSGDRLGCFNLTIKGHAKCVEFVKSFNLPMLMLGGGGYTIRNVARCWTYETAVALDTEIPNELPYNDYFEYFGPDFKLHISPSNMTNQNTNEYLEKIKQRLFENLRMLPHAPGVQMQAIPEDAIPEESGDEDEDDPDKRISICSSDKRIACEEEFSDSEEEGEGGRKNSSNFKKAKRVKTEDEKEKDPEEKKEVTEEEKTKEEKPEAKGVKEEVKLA
Sequence of High affinity nerve growth factor receptor (P04629 whole entry): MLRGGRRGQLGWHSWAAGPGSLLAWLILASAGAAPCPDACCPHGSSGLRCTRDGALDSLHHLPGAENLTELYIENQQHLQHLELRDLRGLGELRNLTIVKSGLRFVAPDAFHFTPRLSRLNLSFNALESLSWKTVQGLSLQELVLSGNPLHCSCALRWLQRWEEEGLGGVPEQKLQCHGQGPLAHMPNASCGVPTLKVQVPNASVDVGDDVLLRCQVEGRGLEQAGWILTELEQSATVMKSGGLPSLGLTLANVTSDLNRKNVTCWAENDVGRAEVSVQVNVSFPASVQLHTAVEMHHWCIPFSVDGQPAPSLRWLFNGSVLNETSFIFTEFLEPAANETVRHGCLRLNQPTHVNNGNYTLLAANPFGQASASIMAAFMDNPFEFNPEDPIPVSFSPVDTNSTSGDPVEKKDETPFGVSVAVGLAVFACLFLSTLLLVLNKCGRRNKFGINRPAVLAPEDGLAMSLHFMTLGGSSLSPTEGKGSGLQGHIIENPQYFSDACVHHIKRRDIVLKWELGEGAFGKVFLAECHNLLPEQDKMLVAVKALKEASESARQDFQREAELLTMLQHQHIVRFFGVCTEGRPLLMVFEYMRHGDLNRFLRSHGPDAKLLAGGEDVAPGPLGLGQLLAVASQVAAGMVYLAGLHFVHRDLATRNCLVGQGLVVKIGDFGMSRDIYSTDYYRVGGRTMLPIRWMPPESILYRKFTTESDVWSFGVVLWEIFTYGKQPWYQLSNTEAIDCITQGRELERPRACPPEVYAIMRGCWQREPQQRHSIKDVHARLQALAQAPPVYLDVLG
Sequence of CDK3/Cyclin E (Homo sapiens) (P24864 whole entry, looked up): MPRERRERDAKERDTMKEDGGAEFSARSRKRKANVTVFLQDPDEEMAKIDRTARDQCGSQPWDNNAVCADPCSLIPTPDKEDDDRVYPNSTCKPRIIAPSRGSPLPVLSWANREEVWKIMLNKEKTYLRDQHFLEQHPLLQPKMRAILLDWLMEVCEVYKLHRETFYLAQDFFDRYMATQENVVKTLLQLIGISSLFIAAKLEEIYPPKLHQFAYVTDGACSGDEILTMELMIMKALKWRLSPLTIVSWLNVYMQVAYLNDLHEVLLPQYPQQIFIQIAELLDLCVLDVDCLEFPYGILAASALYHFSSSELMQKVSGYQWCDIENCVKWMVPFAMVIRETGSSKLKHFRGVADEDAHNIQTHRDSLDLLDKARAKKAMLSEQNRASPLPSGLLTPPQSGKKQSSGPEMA
Sequence of CDK3/Cyclin E (Homo sapiens) (Q00526 whole entry, looked up): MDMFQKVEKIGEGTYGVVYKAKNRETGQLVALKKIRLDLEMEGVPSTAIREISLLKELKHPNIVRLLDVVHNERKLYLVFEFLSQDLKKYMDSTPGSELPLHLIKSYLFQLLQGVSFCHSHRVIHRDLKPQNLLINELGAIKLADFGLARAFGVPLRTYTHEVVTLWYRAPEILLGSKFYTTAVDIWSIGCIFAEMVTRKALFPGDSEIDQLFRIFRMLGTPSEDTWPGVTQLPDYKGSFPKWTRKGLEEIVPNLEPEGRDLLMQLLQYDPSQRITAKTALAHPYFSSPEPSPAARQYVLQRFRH
Sequence of Aurora kinase A (O14965 whole entry): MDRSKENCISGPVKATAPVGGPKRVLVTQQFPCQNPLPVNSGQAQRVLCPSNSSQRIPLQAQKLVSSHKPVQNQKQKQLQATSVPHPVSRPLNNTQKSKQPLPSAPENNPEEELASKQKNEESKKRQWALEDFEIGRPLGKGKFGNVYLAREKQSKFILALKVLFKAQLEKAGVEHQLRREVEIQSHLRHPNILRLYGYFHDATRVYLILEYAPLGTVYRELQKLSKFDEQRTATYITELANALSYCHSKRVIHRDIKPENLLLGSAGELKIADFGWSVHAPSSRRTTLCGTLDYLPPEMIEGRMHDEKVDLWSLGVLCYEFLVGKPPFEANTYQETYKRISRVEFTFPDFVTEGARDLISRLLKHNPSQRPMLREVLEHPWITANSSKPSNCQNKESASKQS

AUC(0-inf) [1]: 6160 ng·h/mL
Cmax [2]: 360 ng/mL
IC50 (Aurora kinase A): 12 nM
IC50 [4]: 31 nM
inhibition (Histone deacetylase 1): Active
inhibition [10]: 72%
inhibition (CDK4/CDK9 (Homo sapiens) [11]): Active
half-life [12]: 14.9 h
inhibition [14]: 97%
IC50 [19]: 53 nM
CL/F [21]: 210 mL/min/kg
inhibition [23]: 68%
clearance [24]: 69 mL/min/kg
inhibition [25]: 66%
inhibition (CDK4/CDK9 (Homo sapiens) [26]): Active
inhibition (CDK4/CDK9 (Homo sapiens) [28]): Active
Structure (SMILES): CN(C)C(=O)c1cc2cnc(Nc3ccc(NC(=O)CCCCCCC(=O)NO)cc3)nc2n1C1CCCC1
Activity (HepG2 [3]): Dose-dependent effect
Activity (T47D [5]): 17.1%
Activity (T47D [6]): 4.5%
Activity (NCI-H460 [7]): 79.6%
Activity (A549 [8]): Active
Activity (A549 [9]): 0.57%
IC50 (4T1): 1110 nM
Activity (Mus musculus): Non-Toxic
Activity (T47D [13]): 6.48%
Activity (Hep 3B2 [15]): Active
IC50 (HepG2 [16]): 3370 nM
Activity (HepG2 [17]): 5.75%
Activity (Hep 3B2 [18]): 2.08%
Activity (HepG2 [20]): Dose-dependent effect
Activity (NCI-H460 [22]): Active
Activity (HepG2 [27]): 76.4%
